These compounds were tested on HeLa (assay: Cytotoxicity against human HeLa cells after 48 hrs by MTT assay). Settings: not given.
Format: functional, cell-based
Summary of the method: (§1)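 HL-60 (2 × 10^4/200 μl) or HeLa (1 × 10^4/200 μl) in RPMI-1640/MEM, 10% FCS, 37 °C, 5% CO2; treated 0.1–50 μM for 48 h, DMSO vehicle <0.2%. MTT added final 3 h; formazan dissolved in DMSO, OD 570 nm (reference 620 nm). IC50 as 50% viability versus untreated control; three experiments, CV <10%.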

SMILES | IC50 [µM]
CCCCOC(=O)[C@@]1(C)C(=O)CC[C@]2(C)[C@H]3CC=C4[C@@H]5[C@@H](C)[C@H](C)CC[C@]5(C)CC[C@@]4(C)[C@]3(C)CC[C@@H]12 | > 50
CCCCOC(=O)[C@@]1(C)C(=O)/C(=C\O)C[C@]2(C)[C@H]3C(=O)C=C4[C@@H]5[C@@H](C)[C@H](C)CC[C@]5(C)CC[C@@]4(C)[C@]3(C)CC[C@@H]12 | > 50
CCCCOC(=O)[C@]1(C)[C@@H]2CC[C@]3(C)[C@H](CC=C4[C@@H]5[C@@H](C)[C@H](C)CC[C@]5(C)CC[C@]43C)[C@@]2(C)CC(C#N)[C@@H]1O (some centres undefined) | > 50
C[C@H]1[C@H](C)CC[C@]2(C)CC[C@]3(C)C(=CC(=O)[C@@H]4[C@@]5(C)CC[C@@H](O)[C@](C)(C(=O)O)[C@@H]5CC[C@]43C)[C@H]12 [11-KETO BOSWELLIC ACID] | 50
CCCCOC(=O)[C@@]1(C)C(=O)C(C#N)C[C@]2(C)[C@H]3CC=C4[C@@H]5[C@@H](C)[C@H](C)CC[C@]5(C)CC[C@@]4(C)[C@]3(C)CC[C@@H]12 (some centres undefined) | 35
CCCCOC(=O)[C@@]1(C)C(=O)/C(=C\O)C[C@]2(C)[C@H]3CC=C4[C@@H]5[C@@H](C)[C@H](C)CC[C@]5(C)CC[C@@]4(C)[C@]3(C)CC[C@@H]12 | 44
CCCCOC(=O)[C@]1(C)[C@@H]2CC[C@]3(C)[C@H](C(=O)C=C4[C@@H]5[C@@H](C)[C@H](C)CC[C@]5(C)CC[C@]43C)[C@@]2(C)CC(C#N)[C@@H]1O (some centres undefined) | 30

These compounds were tested on HL-60 (assay: Cytotoxicity against human HL60 cells after 48 hrs by MTT assay). Settings: HL-60, 48 h.
Format: functional, cell-based
Summary of the method: as §1

SMILES | IC50 [µM]
CCCCOC(=O)[C@@]1(C)C(=O)CC[C@]2(C)[C@H]3CC=C4[C@@H]5[C@@H](C)[C@H](C)CC[C@]5(C)CC[C@@]4(C)[C@]3(C)CC[C@@H]12 | > 50
CCCCOC(=O)[C@@]1(C)C(=O)/C(=C\O)C[C@]2(C)[C@H]3C(=O)C=C4[C@@H]5[C@@H](C)[C@H](C)CC[C@]5(C)CC[C@@]4(C)[C@]3(C)CC[C@@H]12 | 5
CCCCOC(=O)[C@]1(C)[C@@H]2CC[C@]3(C)[C@H](CC=C4[C@@H]5[C@@H](C)[C@H](C)CC[C@]5(C)CC[C@]43C)[C@@]2(C)CC(C#N)[C@@H]1O (some centres undefined) | > 50
C[C@H]1[C@H](C)CC[C@]2(C)CC[C@]3(C)C(=CC(=O)[C@@H]4[C@@]5(C)CC[C@@H](O)[C@](C)(C(=O)O)[C@@H]5CC[C@]43C)[C@H]12 [11-KETO BOSWELLIC ACID] | 32
CCCCOC(=O)[C@@]1(C)C(=O)C(C#N)C[C@]2(C)[C@H]3CC=C4[C@@H]5[C@@H](C)[C@H](C)CC[C@]5(C)CC[C@@]4(C)[C@]3(C)CC[C@@H]12 (some centres undefined) | 14
CCCCOC(=O)[C@@]1(C)C(=O)/C(=C\O)C[C@]2(C)[C@H]3CC=C4[C@@H]5[C@@H](C)[C@H](C)CC[C@]5(C)CC[C@@]4(C)[C@]3(C)CC[C@@H]12 | 33
CCCCOC(=O)[C@]1(C)[C@@H]2CC[C@]3(C)[C@H](C(=O)C=C4[C@@H]5[C@@H](C)[C@H](C)CC[C@]5(C)CC[C@]43C)[C@@]2(C)CC(C#N)[C@@H]1O (some centres undefined) | 14

Source: ChEMBL document CHEMBL1759852, “A comparative study of proapoptotic potential of cyano analogues of boswellic acid and 11-keto-boswellic acid” (Eur J Med Chem, 2011)
